The source made the active and inactive calls. No cut-off for these calls is given here.
What was measured:
HCC827 [1] = assay: Antiproliferative activity against human HCC827 cells after 72 hrs by MTT assay; assay type: functional, cell-based; details: HCC827, 72 h
NCI-H1975 = assay: Antiproliferative activity against human NCI-H1975 cells after 72 hrs by MTT assay; assay type: functional, cell-based; details: NCI-H1975, 72 h
A549 = assay: Antiproliferative activity against human A549 cells after 72 hrs by MTT assay; assay type: functional, cell-based; details: A549, 72 h
[2] = Selectivity ratio of IC50 for human NCI-H1975 cells to IC50 for human HCC827 cells; assay type: functional
[3] = Selectivity ratio of IC50 for human A549 cells to IC50 for human HCC827 cells; assay type: functional
[4] = molecular target: T1, Epidermal growth factor receptor (Homo sapiens, UniProt P00533); assay: Inhibition of wild type EGFR (unknown origin) using poly (Glu, Tyr) as substrate after 40 mins by kinase-glo plus luminescence assay
T1 sequence (P00533 whole entry): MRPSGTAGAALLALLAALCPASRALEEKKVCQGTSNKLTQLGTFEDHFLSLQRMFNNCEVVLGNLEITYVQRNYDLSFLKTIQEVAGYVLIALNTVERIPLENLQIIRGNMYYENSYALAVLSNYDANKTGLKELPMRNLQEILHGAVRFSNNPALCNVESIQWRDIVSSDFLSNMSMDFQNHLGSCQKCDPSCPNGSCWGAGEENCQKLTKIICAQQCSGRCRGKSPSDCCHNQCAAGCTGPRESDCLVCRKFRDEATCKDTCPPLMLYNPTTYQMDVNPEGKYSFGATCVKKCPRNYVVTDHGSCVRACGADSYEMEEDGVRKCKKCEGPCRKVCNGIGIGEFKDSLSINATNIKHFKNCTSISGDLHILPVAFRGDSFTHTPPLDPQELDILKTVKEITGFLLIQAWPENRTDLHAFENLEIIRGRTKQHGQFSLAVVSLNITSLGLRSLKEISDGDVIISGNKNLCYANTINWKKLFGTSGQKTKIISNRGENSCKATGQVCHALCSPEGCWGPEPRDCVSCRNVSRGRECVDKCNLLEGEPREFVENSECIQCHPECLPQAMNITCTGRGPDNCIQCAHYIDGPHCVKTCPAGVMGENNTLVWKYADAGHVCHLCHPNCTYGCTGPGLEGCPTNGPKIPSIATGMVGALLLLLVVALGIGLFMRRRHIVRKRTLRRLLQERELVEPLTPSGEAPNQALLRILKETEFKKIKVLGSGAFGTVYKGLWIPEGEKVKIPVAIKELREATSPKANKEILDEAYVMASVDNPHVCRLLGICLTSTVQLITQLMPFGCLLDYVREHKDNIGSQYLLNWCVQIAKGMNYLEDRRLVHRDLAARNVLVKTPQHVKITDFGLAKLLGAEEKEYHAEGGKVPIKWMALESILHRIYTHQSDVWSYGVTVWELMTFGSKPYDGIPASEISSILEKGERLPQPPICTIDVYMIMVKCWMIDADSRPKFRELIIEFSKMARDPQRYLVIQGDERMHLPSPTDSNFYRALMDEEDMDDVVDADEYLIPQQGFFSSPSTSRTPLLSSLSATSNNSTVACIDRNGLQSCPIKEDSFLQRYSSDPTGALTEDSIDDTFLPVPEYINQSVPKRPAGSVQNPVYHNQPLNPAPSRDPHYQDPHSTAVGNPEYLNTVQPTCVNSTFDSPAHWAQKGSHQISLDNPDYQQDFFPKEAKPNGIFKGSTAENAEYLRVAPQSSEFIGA

[5] = molecular target: Epidermal growth factor receptor (Homo sapiens, UniProt P00533, L858R/T790M); assay: Inhibition of EGFR L858R/T790M double mutant (unknown origin) using poly (Glu, Tyr) as substrate after 40 mins by kinase-glo plus luminescence assay
Chain of Epidermal growth factor receptor (Homo sapiens, UniProt P00533, L858R/T790M) (P00533 25-1210 T790M/L858R limits assumed): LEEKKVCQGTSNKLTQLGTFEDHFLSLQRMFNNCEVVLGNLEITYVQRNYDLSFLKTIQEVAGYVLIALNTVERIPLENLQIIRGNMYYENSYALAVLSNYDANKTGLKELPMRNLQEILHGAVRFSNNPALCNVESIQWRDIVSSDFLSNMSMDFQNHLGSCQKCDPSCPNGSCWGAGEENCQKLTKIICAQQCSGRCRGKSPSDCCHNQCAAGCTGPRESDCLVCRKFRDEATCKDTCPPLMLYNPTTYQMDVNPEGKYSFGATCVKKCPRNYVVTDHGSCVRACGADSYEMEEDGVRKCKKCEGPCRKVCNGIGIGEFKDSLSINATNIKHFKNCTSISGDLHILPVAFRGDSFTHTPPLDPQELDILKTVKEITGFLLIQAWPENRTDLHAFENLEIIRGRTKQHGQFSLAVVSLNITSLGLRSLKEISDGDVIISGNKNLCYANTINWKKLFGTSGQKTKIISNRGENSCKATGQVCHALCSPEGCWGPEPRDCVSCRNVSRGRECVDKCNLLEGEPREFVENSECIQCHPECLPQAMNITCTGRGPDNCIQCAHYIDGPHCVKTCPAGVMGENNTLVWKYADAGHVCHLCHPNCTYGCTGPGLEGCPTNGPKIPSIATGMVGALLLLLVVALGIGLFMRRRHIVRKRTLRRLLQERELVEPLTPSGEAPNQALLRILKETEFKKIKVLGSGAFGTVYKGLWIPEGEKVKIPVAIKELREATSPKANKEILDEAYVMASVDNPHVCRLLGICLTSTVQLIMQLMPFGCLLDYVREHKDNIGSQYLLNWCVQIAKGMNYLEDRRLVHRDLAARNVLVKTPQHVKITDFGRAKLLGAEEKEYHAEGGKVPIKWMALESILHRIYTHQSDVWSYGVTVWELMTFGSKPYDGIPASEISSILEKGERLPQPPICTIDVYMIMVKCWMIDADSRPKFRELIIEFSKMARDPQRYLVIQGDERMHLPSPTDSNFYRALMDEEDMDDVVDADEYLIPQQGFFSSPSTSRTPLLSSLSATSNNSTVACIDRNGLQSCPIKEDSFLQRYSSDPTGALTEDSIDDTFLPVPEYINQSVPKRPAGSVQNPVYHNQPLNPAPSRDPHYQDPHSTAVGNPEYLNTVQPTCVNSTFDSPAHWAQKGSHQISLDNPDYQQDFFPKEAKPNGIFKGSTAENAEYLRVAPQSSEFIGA

[6] = molecular target: Epidermal growth factor receptor (Homo sapiens, UniProt P00533, C797S/L858R/T790M); assay: Inhibition of EGFR L858R/T790M/C797S triple mutant (unknown origin) using poly (Glu, Tyr) as substrate after 40 mins by kinase-glo plus luminescence assay
Chain of Epidermal growth factor receptor (Homo sapiens, UniProt P00533, C797S/L858R/T790M) (P00533 25-1210 T790M/C797S/L858R limits assumed): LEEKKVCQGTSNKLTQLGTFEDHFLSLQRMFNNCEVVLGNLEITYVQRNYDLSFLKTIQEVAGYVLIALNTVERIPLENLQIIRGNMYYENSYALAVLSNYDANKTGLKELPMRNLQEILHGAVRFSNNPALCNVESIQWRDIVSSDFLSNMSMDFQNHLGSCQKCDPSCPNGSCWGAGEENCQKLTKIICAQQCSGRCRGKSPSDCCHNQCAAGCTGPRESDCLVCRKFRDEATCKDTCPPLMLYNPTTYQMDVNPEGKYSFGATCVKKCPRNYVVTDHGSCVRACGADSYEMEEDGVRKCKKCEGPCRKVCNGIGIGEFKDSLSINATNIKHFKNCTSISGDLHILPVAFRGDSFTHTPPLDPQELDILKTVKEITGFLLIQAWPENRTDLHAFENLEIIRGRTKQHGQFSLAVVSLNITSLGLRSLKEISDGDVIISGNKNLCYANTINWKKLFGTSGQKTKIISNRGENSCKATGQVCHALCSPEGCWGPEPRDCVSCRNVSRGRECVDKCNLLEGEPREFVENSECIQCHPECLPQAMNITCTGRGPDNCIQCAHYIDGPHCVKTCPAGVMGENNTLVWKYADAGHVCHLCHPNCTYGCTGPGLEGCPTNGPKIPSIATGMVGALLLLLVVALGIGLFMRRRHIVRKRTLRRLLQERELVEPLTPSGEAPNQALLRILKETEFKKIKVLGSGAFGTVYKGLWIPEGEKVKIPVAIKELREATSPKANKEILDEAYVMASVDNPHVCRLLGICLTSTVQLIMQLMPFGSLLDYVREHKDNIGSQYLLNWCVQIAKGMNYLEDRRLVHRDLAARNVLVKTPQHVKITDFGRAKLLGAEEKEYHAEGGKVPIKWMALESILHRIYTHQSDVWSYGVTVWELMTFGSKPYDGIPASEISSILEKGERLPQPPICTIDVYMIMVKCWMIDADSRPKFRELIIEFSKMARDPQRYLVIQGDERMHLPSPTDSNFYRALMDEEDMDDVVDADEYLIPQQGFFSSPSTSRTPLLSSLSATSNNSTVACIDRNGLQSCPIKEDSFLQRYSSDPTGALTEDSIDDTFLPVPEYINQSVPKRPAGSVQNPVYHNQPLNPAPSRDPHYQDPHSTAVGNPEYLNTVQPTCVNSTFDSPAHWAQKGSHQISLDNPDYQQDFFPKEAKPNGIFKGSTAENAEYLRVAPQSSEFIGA

HCC827 [7] = assay: Antiproliferative activity against human HCC827 cells at 1 uM after 72 hrs by MTT assay relative to control; assay type: functional; details: for Emax at 1 µM: Homo sapiens, HCC827, 72 h
In short: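 Human lung carcinoma HCC827 cells (EGFR Del E746-A750) were tested by MTT colorimetric assay, with gefitinib and AZD9291 as positive controls. The read-out was percent growth inhibition at a single fixed concentration.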

[8] = molecular target: T1, Epidermal growth factor receptor; assay: Inhibition of EGFR auto-phosphorylation in human HCC827 cells after 8 hrs by Western blot analysis; assay type: cell-based
HCC827 [9] = assay: Anti-tumor activity against human HCC827 cells xenografted in nude Balb/c mouse assessed as tumor growth inhibition at 5 mg/kg, po administered once daily for 20 days measured once in three days till day 21; assay type: functional, organism-based
In short: (§1)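 HCC827 (EGFR Del E746-A750) xenografts in nude mice, n = 6 per group. Oral dosing at 1 or 5 mg/kg once daily for 20 days, compared against a vehicle group. Read-outs were tumor growth curves and body weight over the treatment period, plus final tumor weight after 20 days. Significance was tested vs vehicle.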

Mus musculus = assay: Toxicity in nude Balb/c mouse xenografted with human HCC827 cells assessed as increase in body weight at 5 mg/kg, po administered once daily for 20 days measured every day till day 21; assay type: organism-based; details: in vivo, 480 h; in short: as §1

Compound	IC50 (HCC827 [1])	IC50 (NCI-H1975)	IC50 (A549)	also measured
CN1CCN(c2ccc(Nc3ncc4nc(SCc5cccnc5)n(C5CCCC5)c4n3)cc2)CC1	517 nM	–	–	–
CN(C)CCN(C)c1ccc(Nc2ncc3nc([S+]([O-])c4ccccc4)n(C4CCOCC4)c3n2)cc1 (stereo not drawn)	1330 nM	–	–	–
CN1CCN(c2ccc(Nc3ncc4nc(Sc5ccccc5)n(C5CC5)c4n3)cc2)CC1	304 nM	–	–	–
CN1CCN(c2ccc(Nc3ncc4nc([S+]([O-])c5ccccc5)n(C5CC5)c4n3)cc2)CC1 (stereo not drawn)	1630 nM	–	–	–
CN1CCN(c2ccc(Nc3ncc4nc([S+]([O-])Cc5ccccc5)n(C5CCOCC5)c4n3)cc2)CC1 (stereo not drawn)	433 nM	–	–	–
CN(C)CCOc1ccc(Nc2ncc3nc([S+]([O-])c4ccc(F)cc4)n(C4CCOCC4)c3n2)cc1 (stereo not drawn)	553 nM	–	–	–
CN(C)CCOc1ccc(Nc2ncc3nc([S+]([O-])c4cccc(F)c4)n(C4CCOCC4)c3n2)cc1 (stereo not drawn)	359 nM	–	–	–
CN(C)C1CCN(c2ccc(Nc3ncc4nc([S+]([O-])c5ccccc5)n(C5CCOCC5)c4n3)cc2)CC1 (stereo not drawn)	1290 nM	–	–	–
CN(C)CCN(C)c1ccc(Nc2ncc3nc(Sc4ccccc4)n(C4CCOCC4)c3n2)cc1	499 nM	–	–	–
CN1CCC(Oc2ccc(Nc3ncc4nc([S+]([O-])c5ccccc5)n(C5CCOCC5)c4n3)cc2)CC1 (stereo not drawn)	853 nM	–	–	–
CN1CCN(c2ccc(Nc3ncc4nc([S+]([O-])c5ccccc5)n(C5CCOCC5)c4n3)cc2)CC1 (stereo not drawn)	411 nM	–	–	–
CN1CCN(c2ccc(Nc3ncc4nc(Sc5ccccc5)n(CC5CC5)c4n3)cc2)CC1	660 nM	–	–	–
CN1CCN(c2ccc(Nc3ncc4nc(SCc5cccnc5)n(C5CCOCC5)c4n3)cc2)CC1	500 nM	–	–	–
CN1CCN(c2ccc(Nc3ncc4nc(SCc5cccnc5)n(C5CC5)c4n3)cc2)CC1	8830 nM	–	–	–
CN1CCN(c2ccc(Nc3ncc4nc([S+]([O-])Cc5cccnc5)n(C5CCCC5)c4n3)cc2)CC1 (stereo not drawn)	2350 nM	–	–	–
CN1CCN(c2ccc(Nc3ncc4nc([S+]([O-])Cc5cccnc5)n(C5CCOCC5)c4n3)cc2)CC1 (stereo not drawn)	> 10000 nM	–	–	–
CN1CCN(c2ccc(Nc3ncc4nc([S+]([O-])c5ccccc5)n(CC5CC5)c4n3)cc2)CC1 (stereo not drawn)	838 nM	–	–	–

Second part, led by results:

IC50 (HCC827 [1])	IC50 (NCI-H1975)	IC50 (A549)	Compound	also measured
64.7 nM	5110 nM	> 10000 nM	CN1CCN(c2ccc(Nc3ncc4nc([S+]([O-])c5ccccc5)n(C5CCCC5)c4n3)cc2)CC1 (stereo not drawn)	Ratio IC50 [2]: 79; Ratio IC50 [3]: >154
29.4 nM	4990 nM	> 10000 nM	CN(C)C1CCN(c2ccc(Nc3ncc4nc(Sc5ccccc5)n(C5CCOCC5)c4n3)cc2)CC1	Ratio IC50 [2]: 170; Ratio IC50 [3]: >340; IC50 [4]: 1.6 nM; IC50 [5]: 104 nM; IC50 [6]: 331 nM; Emax at 1 µM (HCC827 [7]): 81%; inhibition [8]: Dose-dependent effect; TGI (HCC827 [9]): Active; Activity (Mus musculus): Non-Toxic
42.6 to 47.9 nM	1320 nM	426 nM	CN1CCN(c2ccc(Nc3ncc4nc(Sc5ccccc5)n([C@H]5CC[C@H](O)CC5)c4n3)cc2)CC1	Ratio IC50 [2]: 31; Ratio IC50 [3]: 10; IC50 [6]: 529 nM
214 nM	–	–	CC(C)n1c([S+]([O-])c2ccccc2)nc2cnc(Nc3ccc(N4CCN(C)CC4)cc3)nc21 (stereo not drawn)	–
47.8 nM	6260 nM	4850 nM	CN(C)CCOc1ccc(Nc2ncc3nc(Sc4ccc(F)cc4)n(C4CCOCC4)c3n2)cc1	Ratio IC50 [2]: 131; Ratio IC50 [3]: 101; IC50 [4]: 2.5 nM; IC50 [5]: 189 nM; IC50 [6]: 114 nM
44.3 nM	9610 nM	> 10000 nM	CN(C)CCOc1ccc(Nc2ncc3nc(Sc4ccccc4)n(C4CCOCC4)c3n2)cc1	Ratio IC50 [2]: 217; Ratio IC50 [3]: >226; IC50 [6]: 556 nM; Emax at 1 µM (HCC827 [7]): 78%
51.2 nM	5580 nM	237 nM	CN1CCN(c2ccc(Nc3ncc4nc(Sc5ccccc5)n(C5CCCC5)c4n3)cc2)CC1	Ratio IC50 [2]: 109; Ratio IC50 [3]: 5
106 nM	–	–	CN1CCN(c2ccc(Nc3ncc4nc(SCc5ccccc5)n(C5CCOCC5)c4n3)cc2)CC1	–
50.3 nM	> 10000 nM	> 10000 nM	CN(C)CCOc1ccc(Nc2ncc3nc([S+]([O-])c4ccccc4)n(C4CCOCC4)c3n2)cc1 (stereo not drawn)	Ratio IC50 [2]: >198; Ratio IC50 [3]: >198
140 nM	–	–	CN1CCC(Oc2ccc(Nc3ncc4nc(Sc5ccccc5)n(C5CCOCC5)c4n3)cc2)CC1	–
51.4 nM	2770 nM	3360 nM	CN(C)CCOc1ccc(Nc2ncc3nc(Sc4cccc(F)c4)n(C4CCOCC4)c3n2)cc1	Ratio IC50 [2]: 54; Ratio IC50 [3]: 65; IC50 [6]: 805 nM
42.6 nM	2260 nM	2940 nM	CN1CCN(c2ccc(Nc3ncc4nc(Sc5ccccc5)n(C5CCOCC5)c4n3)cc2)CC1	Ratio IC50 [2]: 53; Ratio IC50 [3]: 69; IC50 [6]: 892 nM
268 nM	–	–	CN1CCN(c2ccc(Nc3ncc4nc([S+]([O-])c5ccccc5)n([C@H]5CC[C@H](O)CC5)c4n3)cc2)CC1 (stereo partly drawn)	–
290 nM	–	–	CC(C)n1c(Sc2ccccc2)nc2cnc(Nc3ccc(N4CCN(C)CC4)cc3)nc21	–
35.9 nM	–	–	CN1CCN(c2ccc(Nc3ncc4nc(Nc5ccccc5)n(C5CCCC5)c4n3)cc2)CC1	Emax at 1 µM (HCC827 [7]): 70%

Reference: ChEMBL document CHEMBL4219174, “Synthesis and evaluation of 2,9-disubstituted 8-phenylthio/phenylsulfinyl-9H-purine as new EGFR inhibitors” (Bioorg Med Chem, 2018)
